In ChEMBL document CHEMBL1142019, “Design and synthesis of novel 9-substituted-7-aryl-3,4,5,6-tetrahydro-2H-pyrido[4,3-b]- and [2,3-b]-1,5-oxazocin-6-ones as NK(1) antagonists” (2005) one finds Kb, Remaining ratio and Effect data, which are given here for 17 compounds.

Test [1] deals with Substance-P receptor (Cavia porcellus) (UniProt P30547). As to the kind of experiment: Antagonist activity against tachykinin receptor 1 activity in guinea pig ileum in vitro. The format is functional, tissue-based. An outline of the steps: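 Isolated guinea pig ileum preparation; NK1 antagonism expressed as a K_B value.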
Chain of Substance-P receptor (Cavia porcellus) (P30547 whole entry): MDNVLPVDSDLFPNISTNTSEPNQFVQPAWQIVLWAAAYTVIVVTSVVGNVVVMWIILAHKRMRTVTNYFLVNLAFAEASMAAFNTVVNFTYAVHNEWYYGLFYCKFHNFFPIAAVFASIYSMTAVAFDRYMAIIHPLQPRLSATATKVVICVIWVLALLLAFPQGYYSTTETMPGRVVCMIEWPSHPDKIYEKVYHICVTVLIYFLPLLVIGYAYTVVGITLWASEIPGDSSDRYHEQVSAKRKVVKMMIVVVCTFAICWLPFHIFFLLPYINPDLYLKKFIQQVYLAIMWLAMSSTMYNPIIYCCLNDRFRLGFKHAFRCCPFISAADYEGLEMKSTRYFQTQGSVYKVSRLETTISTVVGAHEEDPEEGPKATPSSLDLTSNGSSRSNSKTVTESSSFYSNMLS
The species named for a further test is Rattus norvegicus. As to the kind of experiment: Metabolic stability expressed as the remaining ratio of compound in rat microsomes after incubation in a shaking water bath for 1 hour. The format is functional. In outline: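 Compound incubated with rat microsomes for 60 min at 37 °C in a shaking water bath. Stability is reported as the remaining ratio, the percentage of parent compound left.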

Test [2] can be described thus: Effective bladder capacity increasing effect of compound (0.3 mg/kg i.v.) expressed as the ratio of increase in effective bladder capacity compared to saline treated animals in vivo. The format is functional, Cavia porcellus. The following applies: in the assay text read “compared with the predrug values” for “compared to saline treated animals”. An outline of the steps:
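Spinalized guinea pigs given test agent iv at 0.3 mg/kg. Effective bladder capacity was the volume of saline injected into the bladder. The result is the ratio of the increase in effective bladder capacity relative to each animal's predrug value.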

SMILES strings stand for the structures.

With `O=C1c2c(-c3ccccc3)cc(N3CCCC3)nc2OCCCN1Cc1cc(C(F)(F)F)cc(C(F)(F)F)c1`, the antagonist equilibrium constant (Kb) (usually the equilibrium dissociation constant of an antagonist, usually derived from a functional assay) in test [1] amounted to 13.8 nM. Besides, the Remaining ratio in the test listed under Rattus norvegicus is 71%.

Consider `O=C1c2c(ccnc2-c2ccccc2)OCCCN1Cc1cc(C(F)(F)F)cc(C(F)(F)F)c1`, for which the Kb in test [1] was 69.2 nM. For the same compound, the Remaining ratio in the test filed under Rattus norvegicus stood at 100%.

On to `Cc1ccccc1-c1nc(N2CCC(N3CCCC3)CC2)cc2c1C(=O)N(Cc1cc(C(F)(F)F)cc(C(F)(F)F)c1)CCCO2`, for which the Effect in test [2] amounted to 3.97%. Also, in the test listed under Rattus norvegicus, the Remaining ratio worked out at 100%.

`CN1CCN(c2cc(-c3ccccc3)c3c(n2)OCCCN(Cc2cc(C(F)(F)F)cc(C(F)(F)F)c2)C3=O)CC1` gave a Kb in test [1] of 1.16 nM. Also, the Remaining ratio in the test listed under Rattus norvegicus was determined as 100%.

As for `O=C1c2c(-c3ccccc3)cc(N3CCOCC3)nc2OCCCN1Cc1cc(C(F)(F)F)cc(C(F)(F)F)c1`, the Kb in test [1] was 2.57 nM. In addition, in the test filed under Rattus norvegicus, the Remaining ratio was found to be 100%.

Regarding `O=C1c2c(cc(N3CCOCC3)nc2-c2ccccc2)OCCCN1Cc1cc(C(F)(F)F)cc(C(F)(F)F)c1`, the Kb in test [1] stood at 2.63 nM. Moreover, in the test listed under Rattus norvegicus, the Remaining ratio was determined as 100%.

`O=C1c2c(-c3ccccc3F)cc(N3CCC(N4CCCC4)CC3)nc2OCCCN1Cc1cc(C(F)(F)F)cc(C(F)(F)F)c1`: in test [1], the Kb was 0.382 nM. Further, in the test filed under Rattus norvegicus, the Remaining ratio was 100%.

In turn, `O=C1c2c(-c3ccccc3)cc(N3CCCCC3)nc2OCCCN1Cc1cc(C(F)(F)F)cc(C(F)(F)F)c1` gave a Kb in test [1] of 13.2 nM. Further, the Remaining ratio in the test listed under Rattus norvegicus was 70%.

On to `Cc1ccccc1-c1cc(N2CCC(N3CCCC3)CC2)nc2c1C(=O)N(Cc1cc(C(F)(F)F)cc(C(F)(F)F)c1)CCCO2`, for which the Kb in test [1] is 0.21 nM. The Effect in test [2] was found to be 24.2%. Moreover, the Remaining ratio in the test listed under Rattus norvegicus stood at 100%.

Compound `O=C1c2c(-c3ccccc3)cc(N3CCC(N4CCCCC4)CC3)nc2OCCCN1Cc1cc(C(F)(F)F)cc(C(F)(F)F)c1` had a Kb in test [1] of 2.34 nM. Also, in the test listed under Rattus norvegicus, the Remaining ratio amounted to 100%.

For the compound `CN(Cc1cc(C(F)(F)F)cc(C(F)(F)F)c1)C(=O)c1cccnc1-c1ccccc1`, in test [1], the Kb is 151 nM. For the same compound, the Remaining ratio in the test listed under Rattus norvegicus stood at 70%.

Compound `O=C1c2c(-c3ccccc3Cl)cc(N3CCC(N4CCCC4)CC3)nc2OCCCN1Cc1cc(C(F)(F)F)cc(C(F)(F)F)c1` registered a Kb in test [1] of 0.207 nM. The Remaining ratio in the test filed under Rattus norvegicus was 89%.

`COc1cc(N2CCOCC2)nc(-c2ccccc2)c1C(=O)N(C)Cc1cc(C(F)(F)F)cc(C(F)(F)F)c1` displayed a Kb in test [1] of 26.3 nM. The Remaining ratio in the test listed under Rattus norvegicus was found to be 100%.

As to `Cc1ccc(-c2c3n(c(=O)c4ncccc24)CC[C@@H](C)CN(Cc2cc(C(F)(F)F)cc(C(F)(F)F)c2)C3=O)cc1`, the Effect in test [2] is given as 12%.

The compound `O=C1c2c(-c3ccccc3)cc(N3CCC(N4CCCC4)CC3)nc2OCCCN1Cc1cc(C(F)(F)F)cc(C(F)(F)F)c1` came in with a Kb in test [1] of 0.224 nM. Besides, the Remaining ratio in the test listed under Rattus norvegicus amounted to 86%.

As for `FC(F)(F)c1cc(COc2cccnc2-c2ccccc2)cc(C(F)(F)F)c1`, the Kb in test [1] is 25.7 nM. In the test listed under Rattus norvegicus, the Remaining ratio stood at 9%.

`CN(Cc1cc(C(F)(F)F)cc(C(F)(F)F)c1)C(=O)c1ccc(N2CCOCC2)nc1-c1ccccc1` displayed a Kb in test [1] of 129 nM. Besides, the Remaining ratio in the test filed under Rattus norvegicus stood at 100%.
